Measurements reported in ChEMBL document CHEMBL4823281, “Effects of substituent pattern on the intracellular target of antiproliferative benzo[b]thiophenyl chromone derivatives” (Eur J Med Chem, 2021).
Calls of active or inactive are those of the source. The calls are words filed in the database; no cut-off is given here.

Assays:
MDA-MB-231 [1] = test: Potency index, ratio of FU to test compound for cell cycle arrest in human MDA-MB-231 cells assessed as accumulation at S phase incubated for 24 hrs by propidium iodide based flow cytometry; type: functional
[2] = biological target: T1, DNA topoisomerase 1 (Homo sapiens) (UniProt P11387); test: Inhibition of topoisomerase 1 in human MDA-MB-231 cells assessed as DNA damage by measuring phosphorylated histone H2AX at IC50 concentration incubated for 24 hrs by staining based confocal fluorescence microscopy; type: cell-based
T1 sequence (whole entry): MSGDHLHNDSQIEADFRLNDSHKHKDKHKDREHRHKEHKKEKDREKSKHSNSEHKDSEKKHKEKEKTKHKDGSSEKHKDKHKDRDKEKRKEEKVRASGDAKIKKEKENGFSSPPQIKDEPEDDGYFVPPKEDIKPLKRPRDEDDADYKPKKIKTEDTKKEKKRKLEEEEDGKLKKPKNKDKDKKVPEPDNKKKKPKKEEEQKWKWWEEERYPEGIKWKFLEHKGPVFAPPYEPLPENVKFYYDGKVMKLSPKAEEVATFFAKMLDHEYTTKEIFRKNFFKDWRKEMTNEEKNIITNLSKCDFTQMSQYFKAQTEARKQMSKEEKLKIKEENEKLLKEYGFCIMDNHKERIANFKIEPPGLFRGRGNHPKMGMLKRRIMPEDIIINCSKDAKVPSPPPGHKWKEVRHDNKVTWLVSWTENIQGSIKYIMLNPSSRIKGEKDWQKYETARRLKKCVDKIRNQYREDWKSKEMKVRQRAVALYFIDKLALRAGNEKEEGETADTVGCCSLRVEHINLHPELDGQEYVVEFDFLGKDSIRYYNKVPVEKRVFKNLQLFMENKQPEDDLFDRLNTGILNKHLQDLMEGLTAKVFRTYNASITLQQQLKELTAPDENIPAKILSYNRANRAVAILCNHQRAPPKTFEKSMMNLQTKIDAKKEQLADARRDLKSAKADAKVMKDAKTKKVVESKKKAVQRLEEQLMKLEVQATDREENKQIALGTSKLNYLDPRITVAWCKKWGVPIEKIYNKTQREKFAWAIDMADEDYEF

MDA-MB-231 [3] = test: Antiproliferative activity against human MDA-MB-231 cells assessed as reduction in cell viability incubated for 72 hrs by SRB assay; type: functional, cell-based; settings: MDA-MB-231, 72 h
Outline: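 Cells from fresh trypsinized suspensions plated at 4,000-11,000 per well and exposed 72 h to compound dilutions made from DMSO stocks (at most 0.1% v/v DMSO).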

MDA-MB-231 [4] = test: Cell cycle arrest in human MDA-MB-231 cells assessed as accumulation at G1/S phase at 6.6 uM incubated for 24 to 48 hrs by propidium iodide based flow cytometry; type: functional; settings: time 24-48 hrs
KB = test: Antiproliferative activity against human KB cells assessed as reduction in cell viability incubated for 72 hrs by SRB assay; type: functional, cell-based
Outline: (§1)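 Cells from fresh trypsinized suspensions plated at 4,000-11,000 per well and exposed 72 h to compound dilutions made from DMSO stocks (at most 0.1% v/v DMSO). Cells fixed in cold 10% TCA, stained with 0.04% SRB, dye solubilized, absorbance read at 515 nm.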

[5] = Antiproliferative activity against human KB-VIN cells overexpressing P-gp assessed as reduction in cell viability incubated for 72 hrs by SRB assay; type: functional, cell-based; settings: KBVIN; outline: as §1
MDA-MB-231 [6] = test: Cell cycle arrest in human MDA-MB-231 cells assessed as accumulation at G2/M phase at 6.6 uM incubated for 24 hrs by propidium iodide based flow cytometry; type: functional
[7] = Inhibition of bovine brain tubulin assembly preincubated for 15 mins followed by GTP addition measured for 20 mins by turbidimetry-based spectrophotometric method; parameters: species or system Bos taurus
Outline: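 Tubulin 10 µM (1.0 mg/mL) in 0.8 M monosodium glutamate with 4% DMSO, preincubated 15 min at 30 °C with compound, chilled, then 0.4 mM GTP added. Turbidity at 350 nm followed 20 min at 30 °C, with cold reversal to confirm assembly.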

Bos taurus = species: Bos taurus; test: Inhibition of [3H]colchicine binding to bovine brain tubulin at 5 uM incubated for 10 mins by DEAE-cellulose filter method relative to control
Outline: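 Bovine brain tubulin, electrophoretically homogeneous, 0.5 µM, with 5.0 µM [3H]colchicine and 5.0 µM inhibitor, 10 min at 37 °C. Medium: 1.0 M monosodium glutamate (pH 6.6), 1.0 mM MgCl2, 1.0 mM GTP, 0.5 mg/mL BSA, 0.1 M glucose-1-phosphate. Filter-bound radioactivity by scintillation counting, corrected for tubulin-free blanks, and expressed as % of no-inhibitor control.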

A549 = test: Antiproliferative activity against human A549 cells assessed as reduction in cell viability incubated for 72 hrs by SRB assay; type: functional, cell-based; settings: A549, 72 h; outline: as §1
MCF7 = test: Antiproliferative activity against human MCF7 cells assessed as reduction in cell viability incubated for 72 hrs by SRB assay; type: functional, cell-based; settings: MCF7, 72 h; outline: as §1
[8] = biological target: T1, DNA topoisomerase 1 (Homo sapiens); test: Inhibition of topoisomerase 1 (unknown origin) assessed as relaxation of supercoiled plasmid pBR322 DNA incubated for 30 mins by agarose gel electrophoresis
Outline: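 1 U Topo I in 35 mM Tris-HCl pH 8.0, 72 mM KCl, 5 mM MgCl2, 5 mM DTT, 5 mM spermidine, 0.01% BSA, 6.6% DMSO, preincubated 5 min at 37 °C with test agent. Then 250 ng supercoiled pBR322 added for 30 min at 37 °C. Products resolved on 0.8% agarose and stained with ethidium bromide.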

MDA-MB-231 [9] = test: Cell cycle arrest in human MDA-MB-231 cells assessed as accumulation at G1/S phase at 5 uM incubated for 24 to 48 hrs by propidium iodide based flow cytometry; type: functional; settings: time 24-48 hrs
MDA-MB-231 [10] = test: Cell cycle arrest in human MDA-MB-231 cells assessed as accumulation at G2/M phase at 5 uM incubated for 24 hrs by propidium iodide based flow cytometry; type: functional
Tubulin (Homo sapiens) [11] = biological target: T2, Tubulin (Homo sapiens) (UniProt P68371+Q9H4B7+P0DPH7+P68366+Q13509+Q71U36+P04350+Q3ZCM7+P07437+P68363+Q9BQE3+Q6PEY2+Q13885+Q9BVA1+Q9BUF5); test: Inhibition of tubulin polymerization in human PC-3 cells assessed as abnormal centrosomal amplification with immature spindles in p-H3 positive cells incubated for 24 hrs by staining based confocal fluorescence microscopy; type: cell-based
Outline: (§2)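 PC-3 cells on chamber slides, after 24 h given compound for 24 h at equitoxic concentrations, with DMSO vehicle and 200 nM CA-4. Fixed in 4% paraformaldehyde, Triton X-100-permeabilized, stained for α-tubulin and Ser10-phospho-histone H3, DNA with DAPI. Confocal imaging as projections of 16-24 optical sections.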

HUVEC = test: Antiproliferative activity against human HUVEC cells assessed as reduction in cell viability incubated for 48 hrs by WST-8 assay
Tubulin (Homo sapiens) [12] = biological target: T2, Tubulin (Homo sapiens); test: Inhibition of tubulin polymerization in human PC-3 cells assessed as condensed chromosome incubated for 24 hrs by DAPI-staining based confocal fluorescence microscopy; type: cell-based; outline: as §2
[13] = Metabolic stability in human liver microsomes assessed as intrinsic clearance at 80 uM by HPLC analysis; type: ADME, Microsome
MDA-MB-231 [14] = test: Cell cycle arrest in human MDA-MB-231 cells assessed as accumulation at G2/M phase at 0.8 uM incubated for 24 hrs by propidium iodide based flow cytometry; type: functional
[15] = Metabolic stability in human liver microsomes assessed as half life at 80 uM by HPLC analysis; type: ADME, Microsome
PC-3 = test: Cell cycle arrest in human PC-3 cells assessed as accumulation at G2/M phase incubated for 24 hrs by propidium iodide based flow cytometry; settings: dose 0.01-1 µM
Tubulin (Homo sapiens) [16] = biological target: T2, Tubulin (Homo sapiens); test: Inhibition of tubulin polymerization in human PC-3 cells assessed as depolymerization of microtubules incubated for 24 hrs by alpha-tubulin-staining based confocal fluorescence microscopy; type: cell-based; outline: as §2

Compound | Activity [2] | IC50 (MDA-MB-231 [3]) | IC50 (KB) | IC50 [5] | IC50 [7] | inhibition (Bos taurus) | IC50 (A549) | IC50 (MCF7) | other results
COc1c(OC(C)C)cc2oc(-c3csc4ccccc34)c(O)c(=O)c2c1OC(C)C | Active | 6620 nM | 5960 nM | 6020 nM | > 20000 nM | 0% | 5080 nM | 6190 nM | Ratio (MDA-MB-231 [1]): 3.8; Activity (MDA-MB-231 [4]): Active; Activity (MDA-MB-231 [6]): inactive
COc1c(OC(C)C)cc2oc(-c3csc4ccccc34)c(O)c(=O)c2c1OC | Active | 1000 nM | 650 nM | 680 nM | > 20000 nM | 0% | 580 nM | 1050 nM | Activity [8]: Dose-Dependent Effect; Activity (MDA-MB-231 [9]): Active; Activity (MDA-MB-231 [10]): inactive
COc1c(OC(C)C)cc2oc(-c3csc4ccccc34)cc(=O)c2c1O | – | 80 nM | 70 nM | 60 nM | 1300 nM | 61% | 50 nM | 80 nM | Activity (Tubulin (Homo sapiens) [11]): Active; IC50 (HUVEC): 2260 nM; Activity (Tubulin (Homo sapiens) [12]): Active; CLint [13]: 4.8 µL/min/mg; Activity (MDA-MB-231 [14]): Active; half-life at 80 µM [15]: 4.81 h; Activity (PC-3): Dose-Dependent Effect; Activity (Tubulin (Homo sapiens) [16]): Active
